Data reported in ChEMBL document CHEMBL3797187, “Design, synthesis and biological evaluation of potent FAAH inhibitors” (Bioorg Med Chem Lett, 2016).

Experiments:
[1] = biological target: T1, Fatty-acid amide hydrolase 1 (Homo sapiens) (UniProt O00519); experiment: Inhibition of human recombinant FAAH expressed in sf21 cells using AMC-AA as substrate at 10 uM preincubated for 15 mins followed by substrate addition measured after 2 hrs by spectrophotometric analysis relative to control
T1 sequence (whole entry): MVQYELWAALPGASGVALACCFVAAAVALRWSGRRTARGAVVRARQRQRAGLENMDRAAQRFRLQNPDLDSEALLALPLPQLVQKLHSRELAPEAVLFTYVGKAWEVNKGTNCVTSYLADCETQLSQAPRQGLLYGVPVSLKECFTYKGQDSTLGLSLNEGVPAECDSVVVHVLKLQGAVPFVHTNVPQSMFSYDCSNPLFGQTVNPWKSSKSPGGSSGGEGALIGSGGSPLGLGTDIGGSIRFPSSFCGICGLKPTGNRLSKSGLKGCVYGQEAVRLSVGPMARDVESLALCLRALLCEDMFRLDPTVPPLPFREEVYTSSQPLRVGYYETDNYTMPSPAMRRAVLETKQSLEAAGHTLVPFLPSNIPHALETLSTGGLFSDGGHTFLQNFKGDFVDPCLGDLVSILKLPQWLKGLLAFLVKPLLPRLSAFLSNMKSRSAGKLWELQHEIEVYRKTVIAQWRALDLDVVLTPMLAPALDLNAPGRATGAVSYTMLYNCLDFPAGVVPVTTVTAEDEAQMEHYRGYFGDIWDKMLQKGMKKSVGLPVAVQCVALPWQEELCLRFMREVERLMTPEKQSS
In short: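 Human recombinant FAAH expressed in SF21 cells, 4 U/mL, preincubated 15 min with compound at 37 °C in Tris buffer pH 9. Hydrolysis of the fluorogenic substrate AMC-arachidonamide then measured. Single-point screen at 10 µM as % inhibition. IC50 from concentration-response, mean ± SEM of three experiments performed in duplicate.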

[2] = biological target: T2, Fatty-acid amide hydrolase 1 (Homo sapiens, UniProt O00519); experiment: Inhibition of human recombinant FAAH expressed in sf21 cells using AMC-AA as substrate preincubated for 15 mins followed by substrate addition measured after 2 hrs by spectrophotometric analysis
T2 sequence (O00519 whole entry): T1 sequence (whole entry)
In short: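 Human recombinant FAAH expressed in SF21 cells, 4 U/mL, preincubated 15 min with compound at 37 °C in Tris buffer pH 9. Hydrolysis of the fluorogenic substrate AMC-arachidonamide then measured. IC50 from concentration-response, mean ± SEM of three experiments performed in duplicate.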

[3] = Cytotoxicity against human HT-29 cells assessed as growth inhibition at 10 uM after 72 hrs by MTS assay relative to control; assay type: cell-based; settings: read-out: GI
In short: (§1)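 Test compounds at 10 µM on human colorectal adenocarcinoma HT29 and human embryonic kidney HEK293 cells. Cell proliferation scored colorimetrically by MTS tetrazolium reduction to formazan (NADPH-dependent oxidoreductase activity as viable-cell readout). Reported as % inhibition at 10 µM.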

[4] = Cytotoxicity against human HEK293 cells assessed as growth inhibition at 10 uM after 72 hrs by MTS assay relative to control; assay type: cell-based; settings: read-out: GI; in short: as §1
[5] = biological target: T1, Fatty-acid amide hydrolase 1 (Homo sapiens); experiment: Potency index, ratio of 5-(4-Pentyloxy-phenyl)-isoxazole-3-carboxylic acid adamantan-1-ylamide IC50 to compound IC50 for human recombinant FAAH expressed in sf21 cells

| Compound | inhibition [1] | IC50 [2] | inhibition at 72 h, 10 µM [3] | inhibition at 72 h, 10 µM [4] | Ratio IC50 [5] |
| --- | --- | --- | --- | --- | --- |
| N#Cc1cccc(-c2ccc(-c3cc(C(=O)NC45CC6CC(CC(C6)C4)C5)no3)cc2)c1 | 64% | 240 nM | 0% | 0% | 2 |
| O=C(NC12CC3CC(CC(C3)C1)C2)c1cc(-c2ccc(-c3cnc4ccccc4c3)cc2)on1 | 22% |  | 0% | 24% |  |
| O=C(NC12CC3CC(CC(C3)C1)C2)c1cc(-c2ccc(-c3ccc4c(c3)OCO4)cc2)on1 | 18% |  | 0% | 9% |  |
| CN1CCN(C(=O)c2ccc(-c3ccc(-c4cc(C(=O)NC56CC7CC(CC(C7)C5)C6)no4)cn3)cc2)CC1 | 10% |  | 0% | 3% |  |
| COc1ccc(-c2ccc(-c3cc(C(=O)NC45CC6CC(CC(C6)C4)C5)no3)cc2)cc1 | 15% |  | 0% | 2% |  |
| CCCCCOc1ccc(-c2cc(C(=O)NC34CC5CC(CC(C5)C3)C4)no2)cc1 | 79% |  |  |  |  |
| O=C(NC12CC3CC(CC(C3)C1)C2)c1cc(-c2ccc(-c3cccc(C(=O)N4CCOCC4)c3)cc2)on1 | 49% |  | 10% | 54% |  |
| O=C(NC12CC3CC(CC(C3)C1)C2)c1cc(-c2ccc(-c3ccccc3)nc2)on1 | 23% |  | 0% | 14% |  |
| COc1ccc(-c2ccc(-c3cc(C(=O)NC45CC6CC(CC(C6)C4)C5)no3)cc2)cc1OC | 14% |  | 7% | 29% |  |
| CN1CCN(C(=O)c2cccc(-c3ccc(-c4cc(C(=O)NC56CC7CC(CC(C7)C5)C6)no4)cc3)c2)CC1 | 44% |  | 55% | 47% |  |
| O=C(NC12CC3CC(CC(C3)C1)C2)c1cc(-c2ccc(-c3ccncc3)nc2)on1 | 23% |  | 0% | 1% |  |
| CC(=O)c1cccc(-c2ccc(-c3cc(C(=O)NC45CC6CC(CC(C6)C4)C5)no3)cc2)c1 | 56% | 590 nM | 1% | 16% |  |
| CC(=O)c1ccc(-c2ccc(-c3cc(C(=O)NC45CC6CC(CC(C6)C4)C5)no3)cc2)cc1 | 18% |  | 4% | 5% |  |
| O=C(NC12CC3CC(CC(C3)C1)C2)c1cc(-c2ccc(-c3cccc(CN4CCOCC4)c3)cc2)on1 | 69% | 830 nM | 0% | 38% |  |
| O=C(NC12CC3CC(CC(C3)C1)C2)c1cc(-c2ccc(-c3ccc(C(=O)N4CCOCC4)cc3)nc2)on1 | 12% |  | 0% | 10% |  |
| CC(=O)c1cccc(-c2ccc(-c3cc(C(=O)NC45CC6CC(CC(C6)C4)C5)no3)cn2)c1 | 22% |  | 0% | 18% |  |

| Compound | inhibition [1] | IC50 [2] | inhibition at 72 h, 10 µM [3] | inhibition at 72 h, 10 µM [4] | Ratio IC50 [5] |
| --- | --- | --- | --- | --- | --- |
| NC(=O)c1ccc(-c2ccc(-c3cc(C(=O)NC45CC6CC(CC(C6)C4)C5)no3)cc2)cc1 | 10% |  | 0% | 4% |  |
| CN1CCN(C(=O)c2ccc(-c3ccc(-c4cc(C(=O)NC56CC7CC(CC(C7)C5)C6)no4)cc3)cc2)CC1 | 23% |  | 24% | 37% |  |
| O=C(NC12CC3CC(CC(C3)C1)C2)c1cc(-c2ccc(-c3ccncc3)cc2)on1 | 17% |  | 1% | 9% |  |
| NC(=O)c1cccc(-c2cccc(OC(=O)NC3CCCCC3)c2)c1 [URB-597] | 98% |  | 0% | 0% |  |
| O=C(NC12CC3CC(CC(C3)C1)C2)c1cc(-c2ccc(-c3ccco3)cc2)on1 | 31% |  | 0% | 12% |  |
| NC(=O)c1cccc(-c2ccc(-c3cc(C(=O)NC45CC6CC(CC(C6)C4)C5)no3)cc2)c1 | 11% |  | 0% | 3% |  |
| NC(=O)c1cccc(-c2ccc(-c3cc(C(=O)NC45CC6CC(CC(C6)C4)C5)no3)cn2)c1 | 20% |  | 14% | 1% |  |
| O=C(NC12CC3CC(CC(C3)C1)C2)c1cc(-c2ccc(-c3ccc(C(=O)N4CCOCC4)cc3)cc2)on1 | 24% |  | 0% | 23% |  |
| COc1ccccc1-c1ccc(-c2cc(C(=O)NC34CC5CC(CC(C5)C3)C4)no2)cc1 | 47% |  | 2% | 25% |  |
| O=C(NC12CC3CC(CC(C3)C1)C2)c1cc(-c2ccc(-c3ccc(CN4CCOCC4)cc3)cc2)on1 | 16% |  | 0% | 20% |  |
| CN1CCN(Cc2cccc(-c3ccc(-c4cc(C(=O)NC56CC7CC(CC(C7)C5)C6)no4)cc3)c2)CC1 | 63% | 1130 nM | 97% | 93% |  |
| COc1cccc(-c2ccc(-c3cc(C(=O)NC45CC6CC(CC(C6)C4)C5)no3)cc2)c1 | 58% | 720 nM | 0% | 20% |  |
| CC(=O)c1ccc(-c2ccc(-c3cc(C(=O)NC45CC6CC(CC(C6)C4)C5)no3)cn2)cc1 | 13% |  | 0% | 5% |  |
| COc1cc(-c2ccc(-c3cc(C(=O)NC45CC6CC(CC(C6)C4)C5)no3)cc2)cc(OC)c1OC | 42% |  | 6% | 32% |  |
| CN1CCN(Cc2ccc(-c3ccc(-c4cc(C(=O)NC56CC7CC(CC(C7)C5)C6)no4)cc3)cc2)CC1 | 41% |  | 90% | 89% |  |
